# Compound activity as filed in PubChem.
# mHtt clearance: mutant huntingtin protein clearance; HeLa Exon1htt(103Q)mCFP, aggregate imaging; zero = plate's median compound well; inhibition, % at 1.5 µM; actives 0.42% (n = 47,000); AID 853;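 active means inhibition of aggregate fluorescence above about 70%, also judged a hit by eye on the cell image, limit read from the data, passing the limit was not always enough; inconclusive means no rule stated for this call; inactive means not judged a hit on image review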;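 further: cells exposed to compound for three days before fixation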
# JNK3 inh: blocks human JNK3 kinase activity | P53779 | purified JNK3 kinase activity, HTS | inhibition, % at 8 µM | actives 0.61% (n = 60,000) | AID 746; in the data active means inhibition above about 17%
# SF-1 act: SF-1 (human) activation; CHO-K1 Gal4-SF-1 LBD luciferase reporter; % increase over DMSO SF-1-specific signal; activation, % at 10 µM; AID 522; actives 1.9% (n = 65,000);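 active means activation above the mean activation of all tested compounds plus 3 SD, cut at about 50% in these data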
#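 Assay system – CHO-K1 cells with Gal4–hSF-1 LBD chimera plus Gal4-driven luciferase · Quantity – 4,000 cells per well · Times – compound added 1 h post-seeding, 20 h exposure at 37 °C, 5% CO2 · Measured by – luciferase light emission · Benchmarks – DMSO and mock-transfected background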
# ROCK2 inh: inhibitors of human Rho kinase 2 | purified ROCK2, Kinase-Glo ATP depletion luminescence | inhibition, % at 6 µM | actives 0.35% (n = 60,000);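 active means inhibition above the screen-wide mean inhibition plus 3 SD, cut at about 18% in these data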
# RORa activator: RORA (human) activation. P35398. CHO-K1 Gal4-RORA LBD luciferase reporter, luminescence; percent increase over mock-subtracted basal signal. activation, % at 10 µM. actives 1.5% (n = 65,000). AID 560;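 active means activation above the mean of all tested compounds plus 3 SD, cut at about 49% in these data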
# PKA inh: inhibitors of human protein kinase A | AID 524 | PKA Kemptide phosphorylation, Kinase-Glo ATP luminescence | actives 0.1% (n = 65,000) | inhibition, % at 6 µM;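 active means inhibition above the screen-wide mean inhibition plus 3 SD, cut at about 21% in these data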
# Hits are given with their value; i = inactive; ? = inconclusive; nt = not tested or not shown. In the library only some 2.9% were active in any assay of this set; here they are far more common.
SMILES,mHtt clearance,JNK3 inh,SF-1 act,ROCK2 inh,RORa activator,PKA inh
Cc1cc(NCCCN2CCOCC2)n2ncc(-c3ccccc3)c2n1,nt,i,107,i,54,i
Cc1ccc(SCc2c(C#N)c3ccccc3n2C)cc1,i,i,i,i,i,i
COc1ccccc1-c1cc(C(=O)NC(C)c2ccccc2)no1 (stereo unspecified),i,i,i,i,i,i
CCOC(=O)c1cnc(SC)nc1Oc1cccc(NS(=O)(=O)c2ccc(C)cc2)c1,i,nt,nt,nt,nt,nt
Cc1csc(NC(=O)c2ccoc2C)n1,nt,i,56,i,i,i
Cc1occc1-c1nnc(SCC(=O)Nc2nc(C(C)(C)C)cs2)o1,i,nt,nt,nt,nt,nt
CN(C)c1ccc(C2=NOC(CN3C(=O)c4ccccc4S3(=O)=O)C2)cc1 (stereo unspecified),i,i,i,i,60,i
O=C(CCn1c(=O)c2ccccc2n(Cc2cc(=O)n3ccccc3n2)c1=O)NCc1ccco1,nt,i,i,i,i,i
Cc1nn(-c2nc3ccccc3s2)c(N)c1-c1ccc(Cl)cc1,i,i,i,i,i,i
CCOC(=O)c1sc2nc(NC(=O)c3cccs3)sc2c1C,nt,i,i,i,60,i
CCOc1ccc2nc(N3CCOCC3)nc(C)c2c1,i,i,i,i,51,i
CC(C)CC(=O)Nc1cccc(-c2nc3ccccc3o2)c1,i,i,i,i,i,i
CCOC(=O)c1c(C)[nH]c(C(=O)COC(=O)C2(C)CC2(Cl)Cl)c1C (stereo unspecified),i,nt,nt,nt,nt,nt
COc1cccc(-c2nnc3sc(-c4cccs4)nn23)c1,nt,i,70,i,i,i
O=C(Nc1nnc(CCc2ccccc2)s1)c1ccco1,nt,i,i,i,54,i
CCn1c(C)csc1=NC(=O)c1ccccc1O,nt,23,i,i,i,i
Cc1ccc2[nH]c3c(NCc4ccco4)ncnc3c2c1,i,i,i,i,i,i
O=C(C1CC1)N1CCN(C(c2ccccc2)c2ccccc2)CC1,i,nt,nt,nt,nt,nt
COCCOC(=O)c1c(C)oc2ccc(OC(=O)c3c(OC)cccc3OC)cc12,i,i,i,i,i,i
CCOc1ccc(-c2nc(-c3ccccc3)no2)cc1OCC,nt,i,84,i,49,i
Cc1ccc(-c2nnc(SCC(=O)N3CCCC3)o2)cc1C,nt,i,i,i,58,i
O=C(NCC(c1cccs1)N1CCOCC1)c1ccc(Cl)s1 (stereo unspecified),nt,i,i,i,i,i
Cc1ccc(N2C(=O)c3ccc(N)cc3C2=O)cc1,nt,i,i,i,55,i
O=c1c2sc3nc(N4CCOCC4)c4c(c3c2ncn1Cc1ccco1)CCCC4,nt,i,i,i,i,i
c1ccc(Cn2ncc3c(NCc4ccco4)ncnc32)cc1,nt,i,i,i,i,i
SMILES,mHtt clearance,JNK3 inh,SF-1 act,ROCK2 inh,RORa activator,PKA inh
Cc1cc(C)nc(NS(=O)(=O)c2ccc(Br)cc2)n1,nt,i,i,i,i,i
CC(=O)C(Sc1nc(-c2ccco2)nc2c1c(=O)n(C)c(=O)n2C)C(=O)N(C)C (stereo unspecified),nt,i,i,i,i,i
O=C(CSc1nnc(-c2ccc3c(c2)OCCO3)o1)N1CCCC1,nt,i,50,i,i,i
c1ccc(-n2ncc3c(NCc4ccco4)ncnc32)cc1,i,20,77,i,90,i
CCOC(=O)c1ccccc1NC(=O)c1ccc(Cl)c(S(=O)(=O)N2CCOCC2)c1,i,i,i,i,i,i
CN(C)/C=N/C(=S)Nc1ccc(Br)cc1F,i,nt,nt,nt,nt,nt
CC(=O)c1cnc2c(-c3ccc(Cl)cc3)cnn2c1C,i,nt,nt,nt,nt,nt
CC1(C)CC(NC(=O)C23CCC(C)(C(=O)C2)C3(C)C)CC(C)(C)N1 (stereo unspecified),i,i,i,i,i,i
COc1ccc2nc(NC(=O)CSc3nnc(-c4ccoc4C)n3C)sc2c1,nt,i,i,i,107,i
Nc1[nH]nc2nc(N3CCCC3)nc(-c3ccccc3)c12,nt,nt,i,nt,i,26
COc1ccc(S(=O)(=O)Nc2cc(C)cc(C)n2)c2ccccc12,86,i,i,i,i,i
Cc1nn(-c2ccccc2)c(C)c1NC(=O)c1cccs1,nt,i,i,i,i,i
COc1cccc2c(=O)c(SC(F)(F)C(F)C(F)(F)F)c(C)[nH]c12 (stereo unspecified),nt,i,51,i,i,i
Cc1nc(N)sc1-c1csc(Nc2ccc(Cl)cn2)n1,i,i,i,i,i,i
c1cncc(C2Nc3ccccc3-c3nc4ccccc4n32)c1 (stereo unspecified),nt,nt,i,nt,58,i
O=C(Nc1ccc2nn(-c3ccccc3)nc2c1)c1cccs1,i,i,70,i,i,i
Cc1cc(O)ccc1C1(c2ccc(O)cc2C)OC(=O)c2ccccc21,70,nt,nt,nt,nt,nt
O=C(Nc1ccccc1)OCCOc1ccccc1,i,i,i,i,i,i
Clc1cc(Cl)c2nc(N3CCOCC3)sc2c1,i,i,58,i,i,i
COc1nc(-c2ccccc2)ccc1-c1noc(-c2ccco2)n1,i,i,55,i,i,i
CON(C)c1nc(OCCNC(=O)OCc2ccc(Cl)cc2Cl)nc(N(C)C)n1,i,i,i,i,i,i
COC(=O)C(CC(C)C)NC(=O)c1ccc(F)cc1 (stereo unspecified),i,i,i,i,i,i
c1coc(CNc2ncnc3nc[nH]c23)c1,nt,i,i,25,i,i
Cc1noc(C)c1C(=O)OCC(=O)NCCC1=CCCCC1,i,i,i,i,i,i
Cc1ccn2cc(C(=O)Nc3ccccc3N3CCOCC3)nc2c1,i,i,i,i,55,i
SMILES,mHtt clearance,JNK3 inh,SF-1 act,ROCK2 inh,RORa activator,PKA inh
Cc1cc(NC(=O)c2cc(C(C)C)on2)nn1Cc1ccc(Cl)cc1,i,nt,nt,nt,nt,nt
CCn1c(SCC(=O)c2cccs2)nnc1-c1ccco1,nt,i,54,i,i,i
CCOC(=O)c1c(NC(=O)c2csc(C)c2)sc(C(C)=O)c1C,78,i,i,i,i,i
COc1ccc(-c2nc(-c3ccccc3OC)no2)cc1OC,i,i,i,i,56,i
Cc1nn(-c2nc3ccccc3s2)c(N)c1Sc1ccc(F)cc1,nt,i,63,i,i,i
CCOC(=O)c1c(NC(=O)Cc2cccs2)sc2c1CCCC2,i,i,i,i,i,i
CC(C)N(C(=O)CSc1nnc(NC(=O)c2cccs2)s1)C(C)C,i,nt,nt,nt,nt,nt
COc1ccccc1-c1noc(-c2ccccc2)n1,nt,i,65,i,i,i
CCn1c(CNC(=O)c2cccc(C)c2)nc2ccccc21,nt,i,i,i,i,i
CC(C)C(=O)Nc1cccc(-c2nc3ccccc3o2)c1,i,i,52,i,i,i
CCOC(=O)C(C)n1cnc2c(cnn2-c2ccc(Cl)cc2)c1=O (stereo unspecified),nt,i,70,i,i,i
COc1ccc(NC(=O)c2cc(-c3ccc(C)o3)nc3ccccc23)cc1OC,i,i,i,i,53,i
Cc1nn(-c2nc3ccccc3[nH]2)c(N)c1-c1ccccc1,i,i,i,i,54,i
COc1ccc(-c2noc(CSc3ccccc3)n2)cc1OC,i,i,68,i,i,i
O=C(Nc1nc2c(Cl)ccc(Cl)c2s1)c1ccco1,nt,i,i,i,i,i
Cc1cc(NCCCN2CCOCC2)n2nc(C)c(-c3ccccc3)c2n1,i,i,i,i,i,i
COc1ccc(NS(=O)(=O)c2ccc(OC)c3ccccc23)cn1,nt,i,i,i,i,i
Cc1ccccc1NC(=O)c1cnc2ccccn2c1=O,i,i,i,i,i,i
O=C1c2ccccc2S(=O)(=O)N1Cc1nc2ccccc2s1,nt,i,i,i,i,i
